From PubChem
eIF4H FP inh: inhibitors of RNA binding by human eIF4H; AID 2012; eIF4H fluorescence polarization binding assay; actives 0.94% (n = 290,000); Q15056; inhibition, % at 35 µM;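 also: calls also rest on retests at 20 µM and on dose response follow-up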
HCV NS3 hel inh: HCV NS3 helicase inhibition | AID 1800 | NS3 helicase DNA unwinding, Cy5 molecular beacon fluorescence | inhibition, % at 10.9 µM | actives 0.56% (n = 290,000);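 active = inhibition above the mean of all tested compounds plus 3 SD, set per campaign, cut at about 35% in these data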
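System: HCV NS3 helicase fragment; control set: DMSO and thioflavine S; technique: Cy5 fluorescence at 0 and 60 min, beacon hairpin quenching; reagent: beacon DNA duplex substrate plus ATP; replicates: singlicate; schedule: 1 h reaction at 25 °C, ATP-initiated; medium: MOPS buffer pH 6.5 with MgCl2, DTT, Tween20, BSA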
core dimer inh: blocks dimerization of HCV core protein | TR-FRET GST/Flag-core106 dimerization, 1536-well | inhibition, % at 5 µM | actives 0.33% (n = 300,000) | AID 1899;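 active = inhibition above the mean of all tested compounds plus 3 SD, set per screening campaign, cut at about 45% in these data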
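Assay system: GST-tagged and Flag-tagged HCV core protein residues 1-106 / Times: compound-protein-antibody incubation 4 h at 22.5 °C / Signal: time-resolved FRET, ex 340 nm, em 617 and 671 nm / Evaluation: % inhibition based on acceptor/donor emission ratio / Benchmarks: wells lacking GST-core106 and wells with excess unlabelled core106 / Repeats: singlicate, one well per compound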
MLLE-PAM2 inh: inhibitors of microRNA-mediated deadenylation, human PABP1 MLLE binding. GST-MLLE / FITC-PAM2 fluorescence polarization. inhibition, % at 20 µM. actives 0.36% (n = 360,000). AID 588489; in the data active = inhibition above about 35%, passing the limit was not always enough
DNA FID counter-1: displaces DNA intercalator in HCV helicase counter-screen; actives 0.17% (n = 290,000); inhibition, % at 7.9 µM; AID 1845; DNA fluorescent intercalator displacement, fluorescence; in the data active = inhibition above about 37%;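 also: higher means more ethidium bromide displaced from hairpin DNA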
PABP FP inh: PABP-poly(A) binding inhibition; P11940; PABP-poly(A) RNA binding, fluorescence polarization; inhibition, % at 35 µM; actives 1% (n = 290,000); AID 2014;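 also: calls also rest on retests at 20 µM and on dose response follow-up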
NS3 hel confirm: confirmation of Hepatitis C virus NS3 helicase inhibitors; shares compounds with HCV NS3 hel inh; NS3 helicase DNA unwinding, Cy5 molecular beacon fluorescence; inhibition, % at 10.9 µM; actives 31% (n = 1,600); AID 1943;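 active = inhibition above the mean of all tested compounds plus 3 SD, cutoff set per campaign, cut at about 36% in these data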
DNA FID counter-2: counter-screen for HCV NS3 helicase inhibitors: DNA intercalator displacement | shares compounds with HCV NS3 hel inh | DNA fluorescent intercalator displacement, fluorescence | inhibition, % at 7.9 µM | actives 4% (n = 1,600); in the data active = inhibition above about 37%;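 also: higher means more displacement of ethidium bromide from the DNA hairpin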
Of the large screens only hits and unclear results are named; the others gave an inactive call (follow-up assays come after a bar, where shown). In the library only some 2% were active in any assay of this set; here they are far more common. Unless noted, no rule for the calls is given here.

CCc1ccccc1NC(=O)CN1C(=O)C2CCCN2c2ncc(Cl)cc21 (stereo unspecified)	none
CCCC1Nc2ccc(C(=O)O)cc2C2C=CCC12 (stereo unspecified)	none
CCOC(=O)C1CCCN(Cc2ccc(OC)c(OCc3ccccc3)c2)C1 (stereo unspecified)	none
Cc1ccc(OCC(=O)N2CCC(Cc3ccccc3)CC2)c([N+](=O)[O-])n1	none (no result: eIF4H FP inh, HCV NS3 hel inh, core dimer inh, DNA FID counter-1, PABP FP inh)
O=C1ON=C(c2ccccc2)/C1=C/c1ccc(O)c(O)c1	HCV NS3 hel inh 46, PABP FP inh 15 | NS3 hel confirm inactive | DNA FID counter-2 inactive
O=C(Nc1ccccc1N1CCCC1)C1CCCO1 (stereo unspecified)	none (no result: eIF4H FP inh, HCV NS3 hel inh, core dimer inh, DNA FID counter-1, PABP FP inh)
O=C1CC(c2ccc(Cl)cc2)CC(=O)C1CS(=O)(=O)c1ccccc1 (stereo unspecified)	HCV NS3 hel inh 36 | NS3 hel confirm 70 | DNA FID counter-2 inactive
CCN(CC)c1ccc(C2Nc3cccc4cccc(c34)N2)c(O)c1	none
CCN(CC)CCN1C(=O)C(=O)/C(=C(/O)c2ccc(S(=O)(=O)N3CCOCC3)cc2)C1c1ccc(C(C)(C)C)cc1 (stereo unspecified)	HCV NS3 hel inh 45.7 | NS3 hel confirm inactive | DNA FID counter-2 inactive
Cc1c(NC(=O)COC(=O)c2ccccc2Cl)c(=O)n(-c2ccccc2)n1C	HCV NS3 hel inh 108 | NS3 hel confirm inactive | DNA FID counter-2 inactive
CCCCCCCCC(=O)c1c(OC)oc(C=O)cc1=O	none (no result: eIF4H FP inh, HCV NS3 hel inh, core dimer inh, DNA FID counter-1, PABP FP inh)
CCCOc1ccc(C2C(C(=O)c3ccc(C)o3)=C(O)C(=O)N2Cc2ccco2)cc1 (stereo unspecified)	HCV NS3 hel inh 71.3 | NS3 hel confirm 97.9 | DNA FID counter-2 inactive
CCOC(=O)c1cnc(-c2ccccc2)nc1N1CCOCC1	HCV NS3 hel inh 49 | NS3 hel confirm inactive | DNA FID counter-2 inactive
COc1ccccc1-c1ccc(/C=C2\C=CC(=O)O2)o1	eIF4H FP inh inconclusive, HCV NS3 hel inh 37, PABP FP inh inconclusive | NS3 hel confirm inactive | DNA FID counter-2 inactive
CCOC(=O)C1(Cc2cccc(Cl)c2)CCCN(C(=O)CCN2CCCC2=O)C1 (stereo unspecified)	HCV NS3 hel inh 64.7 | NS3 hel confirm inactive | DNA FID counter-2 inactive
COc1ccc(NC(=S)N(CCN(C)C)C(C)c2ccco2)cc1Cl (stereo unspecified)	none
O=C1c2ccc([N+](=O)[O-])cc2NC(c2ccco2)N1/N=C/c1ccco1 (stereo unspecified)	eIF4H FP inh 56, HCV NS3 hel inh 42 | NS3 hel confirm inactive | DNA FID counter-2 inactive
Cc1cccc(NC(=S)NC(=O)/C=C/c2ccco2)n1	eIF4H FP inh 56, HCV NS3 hel inh 77, PABP FP inh 60 | NS3 hel confirm inactive | DNA FID counter-2 inactive
CN=c1scc(-c2ccc(F)cc2)n1/N=C/c1ccc(O)c(O)c1	HCV NS3 hel inh 45.2 (no result: core dimer inh) | NS3 hel confirm inactive | DNA FID counter-2 inactive
CC(C)Oc1cccc(C(=O)Nc2nnc([C@H]3C[C@H](O)[C@@H](CO)O3)s2)c1	none (no result: eIF4H FP inh, HCV NS3 hel inh, core dimer inh, DNA FID counter-1, PABP FP inh)
C/C=C/C(O)c1ccc2ccccc2c1 (stereo unspecified)	HCV NS3 hel inh 41 (no result: MLLE-PAM2 inh) | NS3 hel confirm inactive | DNA FID counter-2 inactive
COc1ccc(C(=O)Nc2ccc(NC(=O)CSc3nnc(-c4ccncc4)n3C)cc2)cc1	HCV NS3 hel inh 36.1 | NS3 hel confirm inactive | DNA FID counter-2 inactive
COc1cc(C=C2C(=O)c3ccccc3C2=O)cc(OC)c1	none
CCOC(=O)c1ccc2c(c1)C1C=CCC1C(C(=O)O)N2 (stereo unspecified)	eIF4H FP inh 92, HCV NS3 hel inh 39, core dimer inh 88, PABP FP inh 82 (no result: MLLE-PAM2 inh) | NS3 hel confirm 91 | DNA FID counter-2 inactive
Cc1onc(-c2ccccc2)c1C(=O)N(CC(C)C)c1c(N)n(CC(C)C)c(=O)[nH]c1=O	none (no result: eIF4H FP inh, HCV NS3 hel inh, core dimer inh, DNA FID counter-1, PABP FP inh)
CCN(c1ccccc1)S(=O)(=O)c1ccc(Cl)c(NC(=O)CSc2nc(N)cc(=O)[nH]2)c1	none (no result: eIF4H FP inh, HCV NS3 hel inh, core dimer inh, DNA FID counter-1, PABP FP inh)
Cc1ccc([C@@H]2CC(=O)[C@@H]3CN(S(=O)(=O)c4ccccc4C)[C@H](c4ccc(Cl)cc4)C[C@@H]3N2S(=O)(=O)c2ccc(C)cc2)cc1	none (no result: eIF4H FP inh, HCV NS3 hel inh, core dimer inh, DNA FID counter-1, PABP FP inh)
C/C(CC(=O)Nc1ccc(Cl)c(C(F)(F)F)c1)=N\NC(=O)c1ccccc1O	HCV NS3 hel inh 41 | NS3 hel confirm inactive | DNA FID counter-2 inactive
CC(C)(C)c1ccc2c(c1)OC(C(=O)N/N=C/c1ccc([N+](=O)[O-])o1)CO2 (stereo unspecified)	HCV NS3 hel inh 51.4 | NS3 hel confirm inactive | DNA FID counter-2 inactive
